“Also recorded” adds a separate entry of the source.
Experiments:
[1] = system: subcutaneous human tumor xenografts; details: oral administration; lung, prostate, pancreatic, glioma, colon, breast; cited from earlier work
[2] = system: lung carcinoma xenografts; details: cited from earlier work
prostate carcinoma cells = details: in vitro; cited from earlier work
Pharmacokinetic = format: in vivo, Balb/c mice; details: plasma; for Cmax: mice
[3] = PND-1186 levels in tumor samples by HPLC and mass spectroscopy; format: in vivo, Balb/c mice; details: for maximal PND-1186 in tumors / time to maximal PND-1186 in tumors: subcutaneous 4T1 tumors
[4] = target: FAK Tyr-397 phosphorylation (pY397 FAK) (Mus musculus, UniProt P34152); experiment: Immunoblotting of tumor FAK Tyr-397 phosphorylation in 4T1 tumors; format: in vivo, Balb/c mice
FAK Tyr-397 phosphorylation (pY397 FAK), sequence (P34152 whole entry): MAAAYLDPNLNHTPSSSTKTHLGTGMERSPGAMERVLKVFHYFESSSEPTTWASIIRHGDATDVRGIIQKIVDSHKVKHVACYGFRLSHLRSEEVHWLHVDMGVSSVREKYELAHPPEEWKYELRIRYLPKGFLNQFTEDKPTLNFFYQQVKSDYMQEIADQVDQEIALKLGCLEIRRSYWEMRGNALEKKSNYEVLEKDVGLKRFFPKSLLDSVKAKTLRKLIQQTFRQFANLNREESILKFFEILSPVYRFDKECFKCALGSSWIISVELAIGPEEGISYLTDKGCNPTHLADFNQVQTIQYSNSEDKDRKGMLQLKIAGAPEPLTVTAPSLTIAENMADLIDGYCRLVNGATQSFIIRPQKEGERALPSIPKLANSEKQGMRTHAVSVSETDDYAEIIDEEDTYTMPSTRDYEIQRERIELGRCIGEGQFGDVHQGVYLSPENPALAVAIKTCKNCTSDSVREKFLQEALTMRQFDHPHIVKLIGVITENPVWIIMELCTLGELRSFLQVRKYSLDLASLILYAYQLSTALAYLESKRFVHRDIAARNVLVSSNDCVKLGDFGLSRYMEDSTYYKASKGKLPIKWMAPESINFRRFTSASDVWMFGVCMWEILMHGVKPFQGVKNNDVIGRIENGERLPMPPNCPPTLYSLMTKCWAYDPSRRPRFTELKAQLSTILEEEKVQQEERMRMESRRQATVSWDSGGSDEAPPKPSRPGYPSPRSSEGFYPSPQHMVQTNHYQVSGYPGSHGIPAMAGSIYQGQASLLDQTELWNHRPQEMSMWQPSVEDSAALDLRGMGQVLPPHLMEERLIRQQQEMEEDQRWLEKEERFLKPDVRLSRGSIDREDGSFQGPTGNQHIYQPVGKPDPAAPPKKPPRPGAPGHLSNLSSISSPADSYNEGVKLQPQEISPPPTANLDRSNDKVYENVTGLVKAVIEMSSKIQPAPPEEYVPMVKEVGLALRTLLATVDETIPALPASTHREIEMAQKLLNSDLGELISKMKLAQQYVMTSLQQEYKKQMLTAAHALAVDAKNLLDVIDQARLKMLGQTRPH

[5] = system: p130Cas Tyr-410 phosphorylation (pY410Cas); experiment: Immunoblotting of tumor p130Cas Tyr-410 phosphorylation in 4T1 tumors; format: in vivo, Balb/c mice
[6] = system: 4T1 orthotopic breast carcinoma tumors; experiment: Orthotopic 4T1 breast carcinoma tumor growth; format: in vivo, Balb/c mice
[7] = system: 4T1 tumor blood vessels (CD31); experiment: Anti-CD31 staining of 4T1 orthotopic tumors; format: in vivo, Balb/c mice; details: 150 mg/kg p.o. b.i.d.
[8] = system: tumor-associated splenomegaly; experiment: Spleen weight in 4T1 tumor-bearing mice; format: in vivo, Balb/c mice
[9] = system: TNFα-stimulated IL-6 production in 4T1 cells; experiment: IL-6 ELISA of TNFα-stimulated 4T1 cells; format: cell-based, murine; details: 0.25 to 1.0 µM, TNFα 10 ng/ml, 24 h
4T1 lung metastases = experiment: Spontaneous 4T1 breast to lung metastasis; format: in vivo, Balb/c mice; details: 150 mg/kg p.o. b.i.d. for 15 days
[10] = Body weight and toxicity in mouse studies; format: in vivo
Water solubility = format: physicochemical
pY118 paxillin = experiment: Immunoblotting of pY118 paxillin in orthotopic 4T1 tumors; format: in vivo, Balb/c mice; details: 0.5 mg/ml ad libitum
[11] = system: MDA-MB-231 orthotopic tumors; experiment: Orthotopic MDA-MB-231 tumor growth; format: in vivo, SCID mice; details: 0.5 mg/ml ad libitum, Day 27 (15 days of administration)
[12] = target: FAK pY397 phosphorylation (Homo sapiens, UniProt Q05397); experiment: Immunoblotting of FAK pY397 in MDA-MB-231 tumors; format: in vivo; details: 0.5 mg/ml ad libitum
FAK pY397 phosphorylation, sequence (Q05397 whole entry): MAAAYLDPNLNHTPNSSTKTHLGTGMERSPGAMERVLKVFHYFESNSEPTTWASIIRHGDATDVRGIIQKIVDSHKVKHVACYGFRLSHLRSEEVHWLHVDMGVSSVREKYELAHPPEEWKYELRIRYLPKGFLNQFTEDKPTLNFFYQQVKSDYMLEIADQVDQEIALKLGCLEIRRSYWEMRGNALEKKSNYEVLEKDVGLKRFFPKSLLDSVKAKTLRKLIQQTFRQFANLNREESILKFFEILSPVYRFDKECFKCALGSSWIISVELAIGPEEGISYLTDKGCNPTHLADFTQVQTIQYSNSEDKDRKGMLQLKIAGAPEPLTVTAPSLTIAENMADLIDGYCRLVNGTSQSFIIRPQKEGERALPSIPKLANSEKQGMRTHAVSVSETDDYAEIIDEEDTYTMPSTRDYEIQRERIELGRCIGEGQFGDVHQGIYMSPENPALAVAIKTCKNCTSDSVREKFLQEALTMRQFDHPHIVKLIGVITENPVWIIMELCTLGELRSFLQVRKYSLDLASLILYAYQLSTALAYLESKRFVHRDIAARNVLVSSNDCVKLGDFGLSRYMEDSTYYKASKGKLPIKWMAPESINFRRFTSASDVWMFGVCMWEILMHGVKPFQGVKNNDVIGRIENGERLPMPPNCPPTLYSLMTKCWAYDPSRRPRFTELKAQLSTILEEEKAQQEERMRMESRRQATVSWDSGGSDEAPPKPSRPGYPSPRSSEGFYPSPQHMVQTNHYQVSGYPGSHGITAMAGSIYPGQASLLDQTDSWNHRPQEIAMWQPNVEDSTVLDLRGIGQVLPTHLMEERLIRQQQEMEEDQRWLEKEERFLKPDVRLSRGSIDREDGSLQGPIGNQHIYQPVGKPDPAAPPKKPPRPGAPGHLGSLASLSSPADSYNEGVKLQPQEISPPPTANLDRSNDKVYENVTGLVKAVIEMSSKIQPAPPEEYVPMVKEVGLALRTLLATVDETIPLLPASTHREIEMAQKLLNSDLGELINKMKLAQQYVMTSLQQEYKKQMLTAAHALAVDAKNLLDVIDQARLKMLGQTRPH
Method in brief: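 From day 12 (palpable tumors), mice drank 5% sucrose or 0.5 mg/ml compound in 5% sucrose ad libitum. Tumor growth was followed to Day 70; final tumors were weighed and lysed for immunoblot of the FAK pY397 to total FAK ratio (n=11 control, 13 treated).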

[13] = system: MDA-MB-231 cells in lungs; experiment: Experimental metastasis assay; format: in vivo, nude mice; details: 150 mg/kg p.o. pre-administered, 1 and 6 h after cell injection
[14] = system: suspended MDA-MB-231 cells; experiment: Apoptosis assay; format: cell-based, human; details: concentrations up to 10 µM, within 6 h
Method in brief: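 Suspended MDA-MB-231 cells exposed to test compound or DMSO for 1 h or 6 h, then stained with FITC-annexin V for 30 min and analysed by flow cytometry within 1 h. Quadrant gates were set from autofluorescence (negative) and staurosporine 1 µM (positive) controls. Apoptosis is the percent of annexin V-positive cells.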

cell motility = details: 0.1 to 1.0 µM; cited from earlier work
[15] = system: adherent cell proliferation; details: 1.0 µM; cited from earlier work
[16] = system: carcinoma cells in three-dimensional culture; details: 0.1 µM; cited from earlier work
Src activity = details: adherent or suspended 4T1 cells; cited from earlier work
glioma tumor = details: mice; cited from earlier work
[17] = 0.5 mg/ml ad libitum, orthotopic 4T1 tumors

CN(c1ncccc1CNc1nc(Nc2ccc3c(c2)CC(=O)N3)ncc1C(F)(F)F)S(C)(=O)=O [PF-562,271]
growth of subcutaneous human tumor xenografts [1]: reduces the growth
tumor microvessel density [2]: reduced tumor microvessel density

CS(=O)(=O)c1cccc(CNc2nc(Nc3ccc4c(c3)CCC(=O)N4)ncc2C(F)(F)F)c1 [PF-573,228]
prostate carcinoma cell motility (prostate carcinoma cells): prevented prostate carcinoma cell motility in vitro

CNC(=O)c1ccccc1Nc1cc(Nc2ccc(N3CCOCC3)cc2OC)ncc1C(F)(F)F [PND-1186]
Cmax (Pharmacokinetic; 30 mg/kg i.p.): 34.8 µM
bioavailability (Pharmacokinetic; Balb/c, mouse, ip, 30 mg/kg): 31.1%
bioavailability (Pharmacokinetic; Balb/c, mouse, ip, 100 mg/kg): 42.2%
Cmax (Pharmacokinetic; Balb/c, mouse, ip, 100 mg/kg, CMAX, 100 mg/kg i.p.): 117 µM
concentration at 7 days (Pharmacokinetic; Balb/c, mouse, oral, 0.5 mg/ml): 1.2 µM
bioavailability (Pharmacokinetic; Balb/c, mouse, po, 150 mg/kg): 14.8%
maximal PND-1186 in tumors ([3]; 30 mg/kg single i.p.): 0.75 µg/g
time to maximal PND-1186 in tumors ([3]; 30 mg/kg single i.p.): ≤ 1 h
maximal PND-1186 in tumors ([3]; 100 mg/kg single i.p.): 16.1 µg/g
time to maximal PND-1186 in tumors ([3]; 100 mg/kg single i.p.): ≤ 1 h
concentration at 7 days ([3]; Balb/c, mouse, tumor, oral, 0.5 mg/ml): 522 ng/g
FAK pY397 phosphorylation in primary 4T1 tumors [4, 17]: sufficient to inhibit
tumor FAK pY397 phosphorylation at 12 h ([4]; 30 mg/kg single i.p., subcutaneous 4T1 tumors, 12 h): not significantly inhibited
p130Cas pY410 phosphorylation in primary 4T1 tumors [5, 17]: sufficient to inhibit
p130Cas Tyr-410 phosphorylation (pY410Cas) in tumors ([5]; 100 mg/kg single i.p., subcutaneous 4T1 tumors, by 3 h): significantly reduced
tumor size by caliper measurements versus control ([6]; 0.5 mg/ml ad libitum, Day 13): tumor size was significantly different
reduction of final tumor volume compared to vehicle control ([6]; 150 mg/kg p.o. b.i.d., 16 days): 3 fold
tumor volume compared to vehicle control ([6]; 150 mg/kg p.o. b.i.d., Day 7): significantly reduced tumor volume
vascular differences by anti-CD31 staining [7]: no major vascular differences
spleen size ([8]; 0.5 mg/ml ad libitum): of normal size
spleen appearance ([8]; 150 mg/kg p.o. b.i.d.): healthy and indistinguishable from non-treated, non-tumor bearing mice
spleen weight, vehicle-treated over PND-1186-treated mice ([8]; 150 mg/kg p.o. b.i.d.): > 2 fold
IL-6 release [9]: inhibited IL-6 release in a dose-dependent manner
mice with high lung metastatic burden (4T1 lung metastases): no mice with a high metastatic burden
toxicity or weight loss ([10]; 0.5 mg/ml ad libitum administration): no signs of toxicity or weight loss; also recorded: without toxicity or weight loss
effect on total body weight ([10]; 150 mg/kg p.o. b.i.d., 4T1 tumor-bearing Balb/c mice): without affects on total body weight
solubility (Water solubility): > 20 mg/mL
pY118 paxillin phosphorylation in tumors (pY118 paxillin): inhibited
tumor size by caliper measurements versus control [11]: control tumors were significantly larger
FAK pY397 phosphorylation in MDA-MB-231 tumors [12]: significantly reduce
accumulation of tumor cells in the lungs [13]: significantly inhibited the accumulation of tumor cells in the lungs
MDA-MB-231 apoptosis by annexin V binding [14]: did not promote MDA-MB-231 apoptosis
cell motility (cell motility): prevents cell motility in a dose-dependent fashion
adherent cell proliferation [15]: limited inhibitory effects on adherent cell proliferation
carcinoma cell apoptosis under three-dimensional culture conditions [16]: selectively promotes carcinoma cell apoptosis
Src activity (Src activity): does not inhibit Src activity

CNC(=O)c1ccccc1Nc1nc(Nc2ccc(N3CCOCC3)cc2OC)ncc1Cl [TAE-226]
glioma tumor growth (glioma tumor): can prevent glioma tumor growth in mice

Source: publication PMC2933309 (Cancer biology & therapy, 2010)
